# Data from ChEMBL document CHEMBL1255284, “Aspergillus section Fumigati: antifungal susceptibility patterns and sequence-based identification” (2008).
# How the values were obtained:
# [1] = test system: Neosartorya pseudofischeri; test: Antimicrobial activity against Neosartorya pseudofischeri isolate CNM-CM-4060 obtained from sputum of patient after 48 hrs by broth microdilution method; format: functional; details: Aspergillus thermomutatus
# How it was run: (§1)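 CLSI M38-A broth microdilution with modifications: RPMI 1640 with L-glutamine, MOPS-buffered to pH 7, plus 2% glucose. Inoculum 1 × 10^5 to 5 × 10^5 CFU/ml from 3–5-day cultures. Incubated at 35°C for 48 h, humid. Read visually with a mirror. MIC = complete growth inhibition; echinocandin MEC = altered hyphal morphology. QC strain A. fumigatus ATCC 2004305.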
# Aspergillus lentulus [2] = test: Antimicrobial activity against Aspergillus lentulus isolate CNM-CM-3538 obtained from sputum of patient after 48 hrs by broth microdilution method; format: functional; details: isolate CNM-CM-3538, 48 h
# How it was run: (§2)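 CLSI M38-A broth microdilution with modifications: RPMI 1640 with L-glutamine, 2% glucose, buffered to pH 7 with 0.165 M MOPS. Inoculum of 1 × 10^5 to 5 × 10^5 CFU/ml from 3- to 5-day-old cultures. Incubated 35°C, 48 h, humid. Visual reading with a mirror. MIC is complete growth inhibition; echinocandin MEC is hyphal morphological alteration. Azoles 8 to 0.015 μg/ml; others 16 to 0.03 μg/ml.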
# [3] = test system: Neosartorya pseudofischeri; test: Antimicrobial activity against Neosartorya pseudofischeri isolate CNM-CM-3769 obtained from sputum of patient after 48 hrs by broth microdilution method; format: functional; details: Aspergillus thermomutatus; how it was run: as §1
# Neosartorya hiratsukae [4] = test: Antimicrobial activity against Neosartorya hiratsukae isolate CNM-CM-3303 obtained from skin of patient after 48 hrs by broth microdilution method; format: functional; details: Aspergillus hiratsukae, isolate CNM-CM-3303, 48 h; how it was run: as §2
# Aspergillus lentulus [5] = test: Antimicrobial activity against Aspergillus lentulus isolate CNM-CM-3583 obtained from sputum of patient after 48 hrs by broth microdilution method; format: functional; details: isolate CNM-CM-3583, 48 h; how it was run: as §2
# Neosartorya hiratsukae [6] = test: Antimicrobial activity against Neosartorya hiratsukae isolate CNM-CM-3764 obtained from oropharyngeal exudate of patient after 48 hrs by broth microdilution method; format: functional; details: Aspergillus hiratsukae, isolate CNM-CM-3764, 48 h; how it was run: as §2
# Neosartorya hiratsukae [7] = test: Antimicrobial activity against Neosartorya hiratsukae isolate CNM-CM-3740 obtained from oropharyngeal exudate of patient after 48 hrs by broth microdilution method; format: functional; details: Aspergillus hiratsukae, isolate CNM-CM-3740, 48 h; how it was run: as §2
# Aspergillus viridinutans [8] = test: Antimicrobial activity against Aspergillus viridinutans isolate CNM-CM-4518 obtained from nail of patient after 48 hrs by broth microdilution method; format: functional; details: isolate CNM-CM-4518, 48 h; how it was run: as §2
# Aspergillus lentulus [9] = test: Antimicrobial activity against Aspergillus lentulus isolate CNM-CM-4387 obtained from sputum of patient after 48 hrs by broth microdilution method; format: functional; details: isolate CNM-CM-4387, 48 h; how it was run: as §2
# [10] = test system: Aspergillus fumisynnematus; test: Antimicrobial activity against Aspergillus fumisynnematus isolate CNM-CM-4063 obtained from bronchoalveolar aspirate of patient after 48 hrs by broth microdilution method; format: functional; details: isolate CNM-CM-4063, Lung; how it was run: as §2
# Aspergillus lentulus [11] = test: Antimicrobial activity against Aspergillus lentulus isolate CNM-CM-3364 obtained from bronchoalveolar lavage fluid of patient after 48 hrs by broth microdilution method; format: functional; details: isolate CNM-CM-3364, Lung; how it was run: as §2
# [12] = test system: Aspergillus fumigatiaffinis; test: Antimicrobial activity against Aspergillus fumigatiaffinis isolate CNM-CM-2280 obtained from sputum of patient after 48 hrs by broth microdilution method; details: isolate CNM-CM-2280, 48 h
# Aspergillus lentulus [13] = test: Antimicrobial activity against Aspergillus lentulus isolate CNM-CM-4330 obtained from sputum of patient after 48 hrs by broth microdilution method; format: functional; details: isolate CNM-CM-4330, 48 h; how it was run: as §2
# Aspergillus lentulus [14] = test: Antimicrobial activity against Aspergillus lentulus isolate CNM-CM-4415 obtained from sputum of patient after 48 hrs by broth microdilution method; format: functional; details: isolate CNM-CM-4415, 48 h; how it was run: as §2
# Neosartorya hiratsukae [15] = test: Antimicrobial activity against Neosartorya hiratsukae isolate CNM-CM-3305 obtained from skin of patient after 48 hrs by broth microdilution method; format: functional; details: Aspergillus hiratsukae, isolate CNM-CM-3305, 48 h; how it was run: as §2
# Aspergillus lentulus [16] = test: Antimicrobial activity against Aspergillus lentulus isolate CNM-CM-3599 obtained from sputum of patient after 48 hrs by broth microdilution method; format: functional; details: isolate CNM-CM-3599, 48 h; how it was run: as §2
# Aspergillus lentulus [17] = test: Antimicrobial activity against Aspergillus lentulus isolate CNM-CM-4370 obtained from sputum of patient after 48 hrs by broth microdilution method; format: functional; details: isolate CNM-CM-4370, 48 h; how it was run: as §2
# [18] = test system: Neosartorya pseudofischeri; test: Antimicrobial activity against Neosartorya pseudofischeri isolate CNM-CM-2270 obtained from sputum of patient after 48 hrs by broth microdilution method; format: functional; details: Aspergillus thermomutatus, isolate CNM-CM-2270, 48 h; how it was run: as §1
# Aspergillus fumigatus = test: Antimicrobial activity against Aspergillus fumigatus ATCC 2004305 after 48 hrs by broth microdilution method; format: functional; details: ATCC 2004305, 48 h
# [19] = test system: Aspergillus fumigatiaffinis; test: Antimicrobial activity against Aspergillus fumigatiaffinis isolate CNM-CM-3227 obtained from bronchoalveolar lavage fluid of patient after 48 hrs by broth microdilution method; details: isolate CNM-CM-3227, Lung
# Aspergillus lentulus [20] = test: Antimicrobial activity against Aspergillus lentulus isolate CNM-CM-4420 obtained from nail of patient after 48 hrs by broth microdilution method; format: functional; details: isolate CNM-CM-4420, 48 h; how it was run: as §2
# Aspergillus lentulus [21] = test: Antimicrobial activity against Aspergillus lentulus isolate CNM-CM-3537 obtained from sputum of patient after 48 hrs by broth microdilution method; format: functional; details: isolate CNM-CM-3537, 48 h; how it was run: as §2
# Aspergillus lentulus [22] = test: Antimicrobial activity against Aspergillus lentulus isolate CNM-CM-1290 obtained from sputum of patient after 48 hrs by broth microdilution method; format: functional; details: isolate CNM-CM-1290, 48 h; how it was run: as §2
# [23] = test system: Neosartorya pseudofischeri; test: Antimicrobial activity against Neosartorya pseudofischeri isolate CNM-CM-3914 obtained from nail of patient after 48 hrs by broth microdilution method; format: functional; details: Aspergillus thermomutatus, isolate CNM-CM-3914, 48 h; how it was run: as §1
# Neosartorya hiratsukae [24] = test: Antimicrobial activity against Neosartorya hiratsukae isolate CNM-CM-4328 obtained from cornea of patient after 48 hrs by broth microdilution method; format: functional; details: Aspergillus hiratsukae, isolate CNM-CM-4328, Cornea; how it was run: as §2
# Aspergillus viridinutans [25] = test: Antimicrobial activity against Aspergillus viridinutans isolate CNM-CM-3147 obtained from oropharyngeal exudate of patient after 48 hrs by broth microdilution method; format: functional; details: isolate CNM-CM-3147, 48 h; how it was run: as §2
# Aspergillus lentulus [26] = test: Antimicrobial activity against Aspergillus lentulus isolate CNM-CM-4426 obtained from sputum of patient after 48 hrs by broth microdilution method; format: functional; details: isolate CNM-CM-4426, 48 h; how it was run: as §2
# Aspergillus lentulus [27] = test: Antimicrobial activity against Aspergillus lentulus isolate CNM-CM-4428 obtained from skin of patient after 48 hrs by broth microdilution method; format: functional; details: isolate CNM-CM-4428, 48 h; how it was run: as §2
# Aspergillus lentulus [28] = test: Antimicrobial activity against Aspergillus lentulus isolate CNM-CM-3134 obtained from sputum of patient after 48 hrs by broth microdilution method; format: functional; details: isolate CNM-CM-3134, 48 h; how it was run: as §2
compound,measurement,setting,value
C[C@@H]1[C@H](O)[C@@H](C)/C=C/C=C/C=C/C=C/C=C/C=C/C=C/[C@H](O[C@@H]2O[C@H](C)[C@@H](O)[C@H](N)[C@@H]2O)C[C@@H]2O[C@](O)(C[C@@H](O)C[C@@H](O)[C@H](O)CC[C@@H](O)C[C@@H](O)CC(=O)O[C@H]1C)C[C@H](O)[C@H]2C(=O)O [AMPHOTERICIN B],MIC,[1],0.25 µg/mL
same,MIC,Aspergillus lentulus [2],7.25 µg/mL
same,MIC,[3],1 µg/mL
same,MIC,Neosartorya hiratsukae [4],0.5 µg/mL
same,MIC,Aspergillus lentulus [5],8 µg/mL
same,MIC,Neosartorya hiratsukae [6],1 µg/mL
same,MIC,Neosartorya hiratsukae [7],0.66 µg/mL
same,MIC,Aspergillus viridinutans [8],0.37 µg/mL
same,MIC,Aspergillus lentulus [9],6 µg/mL
same,MIC,[10],1 µg/mL
same,MIC,Aspergillus lentulus [11],8.4 µg/mL
same,MIC,[12],16 µg/mL
same,MIC,Aspergillus lentulus [13],8 µg/mL
same,MIC,Aspergillus lentulus [14],6 µg/mL
same,MIC,Neosartorya hiratsukae [15],0.31 µg/mL
same,MIC,Aspergillus lentulus [16],2.66 µg/mL
same,MIC,Aspergillus lentulus [17],7.33 µg/mL
same,MIC,[18],0.17 µg/mL
same,MIC,Aspergillus fumigatus,0.25 µg/mL
same,MIC,[19],8 µg/mL
same,MIC,Aspergillus lentulus [20],10.7 µg/mL
same,MIC,Aspergillus lentulus [21],7 µg/mL
same,MIC,Aspergillus lentulus [22],4.5 µg/mL
same,MIC,[23],0.25 µg/mL
same,MIC,Neosartorya hiratsukae [24],0.75 µg/mL
same,MIC,Aspergillus viridinutans [25],0.58 µg/mL
same,MIC,Aspergillus lentulus [26],12 µg/mL
same,MIC,Aspergillus lentulus [27],12 µg/mL
same,MIC,Aspergillus lentulus [28],10 µg/mL
CC[C@H](C)C[C@H](C)CCCCCCCCC(=O)N[C@H]1C[C@@H](O)[C@@H](NCCN)NC(=O)[C@@H]2[C@@H](O)CCN2C(=O)[C@H]([C@H](O)CCN)NC(=O)[C@H]([C@H](O)[C@@H](O)c2ccc(O)cc2)NC(=O)[C@@H]2C[C@@H](O)CN2C(=O)[C@H]([C@@H](C)O)NC1=O [CASPOFUNGIN],minimal effective concentration,[1]; read-out: MEC,0.62 µg/mL
same,minimal effective concentration,Aspergillus lentulus [2]; read-out: MEC,0.11 µg/mL
same,minimal effective concentration,[3]; read-out: MEC,0.12 µg/mL
same,minimal effective concentration,Neosartorya hiratsukae [4]; read-out: MEC,0.34 µg/mL
same,minimal effective concentration,Aspergillus lentulus [5]; read-out: MEC,1 µg/mL
same,minimal effective concentration,Neosartorya hiratsukae [6]; read-out: MEC,0.26 µg/mL
same,minimal effective concentration,Neosartorya hiratsukae [7]; read-out: MEC,0.66 µg/mL
same,minimal effective concentration,Aspergillus viridinutans [8]; read-out: MEC,1 µg/mL
same,minimal effective concentration,Aspergillus lentulus [9]; read-out: MEC,0.25 µg/mL
same,minimal effective concentration,[10]; read-out: MEC,0.5 µg/mL
same,minimal effective concentration,Aspergillus lentulus [11]; read-out: MEC,0.18 µg/mL
same,minimal effective concentration,[12]; read-out: MEC,1.3 µg/mL
same,minimal effective concentration,Aspergillus lentulus [13]; read-out: MEC,1.2 µg/mL
same,minimal effective concentration,Aspergillus lentulus [14]; read-out: MEC,0.25 µg/mL
same,minimal effective concentration,Neosartorya hiratsukae [15]; read-out: MEC,0.03 µg/mL
same,minimal effective concentration,Aspergillus lentulus [16]; read-out: MEC,0.26 µg/mL
same,minimal effective concentration,Aspergillus lentulus [17]; read-out: MEC,0.91 µg/mL
same,minimal effective concentration,[18]; read-out: MEC,0.51 µg/mL
same,minimal effective concentration,Aspergillus fumigatus; read-out: MEC,0.12 µg/mL
same,minimal effective concentration,[19]; read-out: MEC,0.16 µg/mL
same,minimal effective concentration,Aspergillus lentulus [20]; read-out: MEC,0.33 µg/mL
same,minimal effective concentration,Aspergillus lentulus [21]; read-out: MEC,0.42 µg/mL
same,minimal effective concentration,Aspergillus lentulus [22]; read-out: MEC,0.28 µg/mL
same,minimal effective concentration,[23]; read-out: MEC,1 µg/mL
same,minimal effective concentration,Neosartorya hiratsukae [24]; read-out: MEC,0.03 µg/mL
same,minimal effective concentration,Aspergillus viridinutans [25]; read-out: MEC,0.67 µg/mL
same,minimal effective concentration,Aspergillus lentulus [26]; read-out: MEC,0.22 µg/mL
same,minimal effective concentration,Aspergillus lentulus [27]; read-out: MEC,0.29 µg/mL
same,minimal effective concentration,Aspergillus lentulus [28]; read-out: MEC,0.38 µg/mL
